Data set [1] can be described thus: Inhibition of CDK5/PRKX/PRKY in human HeLa cells lysate pre incubated for 15 mins followed by ATP acyl phosphate probe addition and measured after 10 mins by LC-MS/MS analysis. It counts as subcellular. Put shortly:
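KiNativ profiling in HeLa lysate (5 mg/mL total protein). Lysate incubated 15 min with inhibitor at 50, 10, 2, 0.8 or 0 μM. ATP or ADP acylphosphate probe then added (5 μM final) and reacted 10 min. Reaction stopped with urea and analysed by targeted MS, using up to four fragment ions per kinase peptide-probe conjugate. % inhibition taken against untreated lysate. Run in duplicate.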

Data set [2] concerns the target Serine/threonine-protein kinase Nek9 (Homo sapiens, UniProt Q8TD19). Description: Inhibition of NEK9 in human HeLa cells lysate pre incubated for 15 mins followed by ATP acyl phosphate probe addition and measured after 10 mins by LC-MS/MS analysis. It counts as subcellular.
For data set [3], the target named is Non-receptor tyrosine-protein kinase TNK1 (Homo sapiens, UniProt Q13470). Briefly: Inhibition of TNK1 in human HeLa cells lysate pre incubated for 15 mins followed by ADP acyl phosphate probe addition and measured after 10 mins by LC-MS/MS analysis. The class given is subcellular.
Data set [4] deals with Calcium/calmodulin-dependent protein kinase type II subunit gamma (Homo sapiens, UniProt Q13555). Briefly: Inhibition of CAMK2g in human HeLa cells lysate at 50 uM pre incubated for 15 mins followed by ADP acyl phosphate probe addition and measured after 10 mins by LC-MS/MS analysis relative to control. The class given is subcellular. The following applies: time 25.0 min. Put shortly: (§1)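 KiNativ-type profiling in HeLa lysate (5 mg/mL total protein). Lysate preincubated 15 min with inhibitor at 50, 10, 2, 0.8 or 0 μM, then ATP or ADP acylphosphate probe added (5 μM final) for 10 min. Reaction stopped with urea and analysed by targeted MS, using up to four fragment ions per kinase peptide-probe conjugate. % inhibition calculated against untreated lysate. Duplicate reactions.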

Data set [5] deals with Serine/threonine-protein kinase 38-like (Homo sapiens, UniProt Q9Y2H1). Briefly: Inhibition of NDR2 in human HeLa cells lysate at 50 uM pre incubated for 15 mins followed by ADP acyl phosphate probe addition and measured after 10 mins by LC-MS/MS analysis relative to control. The class given is subcellular. The following applies: time 25.0 min.
For data set [6], the target named is Ribosomal protein S6 kinase alpha-1 (Homo sapiens, UniProt Q15418). Description: Inhibition of RSK1 domain 2 K1 site in human HeLa cells lysate at 2 uM pre incubated for 15 mins followed by ADP acyl phosphate probe addition and measured after 10 mins by LC-MS/MS analysis relative to control. It counts as subcellular. The note with it: time 25.0 min.
Data set [7] concerns the target T1, Phosphatidylinositol 5-phosphate 4-kinase type-2 alpha (Homo sapiens) (UniProt P48426).
T1 sequence (whole entry): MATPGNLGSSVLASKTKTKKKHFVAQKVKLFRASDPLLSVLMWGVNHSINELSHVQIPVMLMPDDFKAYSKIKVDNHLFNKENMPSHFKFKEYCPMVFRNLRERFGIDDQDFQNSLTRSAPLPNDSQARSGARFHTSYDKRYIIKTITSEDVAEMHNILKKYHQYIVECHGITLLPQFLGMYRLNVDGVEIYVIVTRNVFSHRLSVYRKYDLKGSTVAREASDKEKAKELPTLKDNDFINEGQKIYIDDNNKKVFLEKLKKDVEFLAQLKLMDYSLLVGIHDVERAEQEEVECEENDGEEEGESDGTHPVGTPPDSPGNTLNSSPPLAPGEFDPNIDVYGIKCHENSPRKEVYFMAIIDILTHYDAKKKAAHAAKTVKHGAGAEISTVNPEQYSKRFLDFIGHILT
Description: Inhibition of PIP5K2A LIP1 site in human HeLa cells lysate at 2 uM pre incubated for 15 mins followed by ADP acyl phosphate probe addition and measured after 10 mins by LC-MS/MS analysis relative to control. The class given is subcellular. The note with it: time 25.0 min.

Data set [8] deals with Serine/threonine-protein kinase ATR (Homo sapiens, UniProt Q13535). Briefly: Inhibition of ATR in human HeLa cells lysate at 10 uM pre incubated for 15 mins followed by ATP acyl phosphate probe addition and measured after 10 mins by LC-MS/MS analysis relative to control. The class given is subcellular. The following applies: time 25.0 min. The method, boiled down: as §1
Data set [9] deals with T2, Serine/threonine-protein kinase Nek9 (Homo sapiens) (UniProt Q8TD19).
T2 sequence (whole entry): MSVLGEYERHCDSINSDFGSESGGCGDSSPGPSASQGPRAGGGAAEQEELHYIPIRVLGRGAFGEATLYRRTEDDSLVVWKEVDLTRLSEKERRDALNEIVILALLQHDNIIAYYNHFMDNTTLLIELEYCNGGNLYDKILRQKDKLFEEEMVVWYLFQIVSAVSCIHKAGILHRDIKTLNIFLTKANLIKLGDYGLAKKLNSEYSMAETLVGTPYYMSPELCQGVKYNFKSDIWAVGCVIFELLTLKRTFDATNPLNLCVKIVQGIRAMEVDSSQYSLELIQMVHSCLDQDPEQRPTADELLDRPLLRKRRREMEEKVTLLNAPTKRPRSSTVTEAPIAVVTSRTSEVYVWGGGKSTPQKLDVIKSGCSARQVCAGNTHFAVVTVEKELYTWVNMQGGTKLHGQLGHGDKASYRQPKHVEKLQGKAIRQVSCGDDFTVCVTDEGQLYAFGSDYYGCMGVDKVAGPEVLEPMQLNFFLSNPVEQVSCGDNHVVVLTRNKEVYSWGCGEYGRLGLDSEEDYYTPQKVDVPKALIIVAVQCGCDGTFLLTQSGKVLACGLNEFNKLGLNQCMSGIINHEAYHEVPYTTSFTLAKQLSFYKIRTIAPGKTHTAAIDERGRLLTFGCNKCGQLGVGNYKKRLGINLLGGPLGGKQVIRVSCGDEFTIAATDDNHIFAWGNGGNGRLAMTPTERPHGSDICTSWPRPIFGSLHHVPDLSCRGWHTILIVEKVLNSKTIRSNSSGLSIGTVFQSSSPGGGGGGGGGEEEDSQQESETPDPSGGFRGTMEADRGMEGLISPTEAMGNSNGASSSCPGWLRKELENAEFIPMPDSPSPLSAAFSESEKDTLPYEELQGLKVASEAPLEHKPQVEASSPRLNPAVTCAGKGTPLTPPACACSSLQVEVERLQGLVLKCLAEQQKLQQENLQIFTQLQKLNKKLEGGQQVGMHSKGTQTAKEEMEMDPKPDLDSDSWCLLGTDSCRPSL
Briefly: Inhibition of NEK9 in human HeLa cells lysate at 2 uM pre incubated for 15 mins followed by ATP acyl phosphate probe addition and measured after 10 mins by LC-MS/MS analysis relative to control. It counts as subcellular. The note with it: time 25.0 min.

Another data set has as its system Lewis lung carcinoma. Description: In vivo inhibition of […] in mouse LL2 cells allografted in C57Bl/6 mouse assessed as decrease in Grb2 phosphorylation level for 2 weeks by Western blot analysis. The class given is functional, organism-based. (In western blotting, separated proteins are transferred to a membrane and probed.)
Data set [10] in a line: Toxicity in C57Bl/6 mouse assessed as effect on injection site at 50 mg/kg, ip for 14 days. The class given is organism-based. The note with it: in vivo, 336 h, time 14 day.
Data set [11] can be described thus: Toxicity in C57Bl/6 mouse assessed as effect on total protein level at 50 mg/kg, ip for 14 days (reference value: 5.8 g/dl). The class given is organism-based. The note with it: in vivo, 336 h, time 14 day.

Active and inactive are the calls of the source. No cut-off for these calls is given here. A value given as a limit tells only on which side of the number the result lay.

Data on one compound can be found in ChEMBL document CHEMBL5661979, “Pharmacological inhibition of BMK1 suppresses tumor growth through promyelocytic leukemia protein” (Cancer Cell, 2010).

Chain of Calcium/calmodulin-dependent protein kinase type II subunit gamma (Q13555 whole entry, the tested form may be a part): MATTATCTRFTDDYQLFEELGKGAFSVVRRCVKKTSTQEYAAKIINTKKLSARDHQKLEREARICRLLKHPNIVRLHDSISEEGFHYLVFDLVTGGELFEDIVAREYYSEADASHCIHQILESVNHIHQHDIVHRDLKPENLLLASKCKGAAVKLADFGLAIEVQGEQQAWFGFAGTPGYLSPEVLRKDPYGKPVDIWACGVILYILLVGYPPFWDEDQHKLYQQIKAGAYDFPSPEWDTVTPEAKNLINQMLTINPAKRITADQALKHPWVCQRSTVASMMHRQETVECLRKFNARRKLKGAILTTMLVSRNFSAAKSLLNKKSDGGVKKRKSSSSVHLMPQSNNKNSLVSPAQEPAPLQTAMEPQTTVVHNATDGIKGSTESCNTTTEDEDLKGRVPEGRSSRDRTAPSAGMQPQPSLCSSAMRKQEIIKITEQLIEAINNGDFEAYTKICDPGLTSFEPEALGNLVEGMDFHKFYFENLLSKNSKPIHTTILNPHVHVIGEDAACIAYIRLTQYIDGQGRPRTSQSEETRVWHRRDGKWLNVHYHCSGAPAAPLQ
Chain of Non-receptor tyrosine-protein kinase TNK1 (Q13470 whole entry): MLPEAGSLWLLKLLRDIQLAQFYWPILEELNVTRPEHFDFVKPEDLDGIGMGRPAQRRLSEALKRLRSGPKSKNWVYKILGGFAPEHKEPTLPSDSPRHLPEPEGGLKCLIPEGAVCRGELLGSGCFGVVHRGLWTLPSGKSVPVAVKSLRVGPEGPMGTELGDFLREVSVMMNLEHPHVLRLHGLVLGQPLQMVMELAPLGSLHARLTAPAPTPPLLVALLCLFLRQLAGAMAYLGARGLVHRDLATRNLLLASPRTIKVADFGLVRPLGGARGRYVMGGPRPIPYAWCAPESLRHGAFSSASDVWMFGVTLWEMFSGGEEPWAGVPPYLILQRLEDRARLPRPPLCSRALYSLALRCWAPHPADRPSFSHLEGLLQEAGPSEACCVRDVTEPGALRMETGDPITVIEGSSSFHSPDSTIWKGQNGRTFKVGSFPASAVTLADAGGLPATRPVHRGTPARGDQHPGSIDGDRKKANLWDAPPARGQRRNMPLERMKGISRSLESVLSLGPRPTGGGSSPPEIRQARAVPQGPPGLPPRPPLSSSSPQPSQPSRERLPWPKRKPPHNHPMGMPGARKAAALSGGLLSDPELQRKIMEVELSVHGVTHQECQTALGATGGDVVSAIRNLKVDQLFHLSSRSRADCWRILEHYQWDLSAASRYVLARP
Chain of Serine/threonine-protein kinase 38-like (Q9Y2H1 2-464 limits assumed): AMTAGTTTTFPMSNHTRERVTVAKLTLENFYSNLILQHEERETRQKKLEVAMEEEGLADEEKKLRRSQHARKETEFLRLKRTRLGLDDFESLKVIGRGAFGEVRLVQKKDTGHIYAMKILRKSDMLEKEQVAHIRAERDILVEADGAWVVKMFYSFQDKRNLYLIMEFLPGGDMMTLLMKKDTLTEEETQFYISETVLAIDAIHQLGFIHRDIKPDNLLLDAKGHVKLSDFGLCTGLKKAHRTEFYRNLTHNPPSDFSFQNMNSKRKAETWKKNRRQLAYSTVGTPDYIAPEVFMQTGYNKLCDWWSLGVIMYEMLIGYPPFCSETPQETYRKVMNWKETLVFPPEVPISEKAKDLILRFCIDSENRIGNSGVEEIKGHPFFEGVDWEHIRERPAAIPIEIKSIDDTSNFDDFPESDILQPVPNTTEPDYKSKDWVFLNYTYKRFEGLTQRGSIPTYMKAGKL
Chain of Serine/threonine-protein kinase ATR (Q13535 whole entry, looked up): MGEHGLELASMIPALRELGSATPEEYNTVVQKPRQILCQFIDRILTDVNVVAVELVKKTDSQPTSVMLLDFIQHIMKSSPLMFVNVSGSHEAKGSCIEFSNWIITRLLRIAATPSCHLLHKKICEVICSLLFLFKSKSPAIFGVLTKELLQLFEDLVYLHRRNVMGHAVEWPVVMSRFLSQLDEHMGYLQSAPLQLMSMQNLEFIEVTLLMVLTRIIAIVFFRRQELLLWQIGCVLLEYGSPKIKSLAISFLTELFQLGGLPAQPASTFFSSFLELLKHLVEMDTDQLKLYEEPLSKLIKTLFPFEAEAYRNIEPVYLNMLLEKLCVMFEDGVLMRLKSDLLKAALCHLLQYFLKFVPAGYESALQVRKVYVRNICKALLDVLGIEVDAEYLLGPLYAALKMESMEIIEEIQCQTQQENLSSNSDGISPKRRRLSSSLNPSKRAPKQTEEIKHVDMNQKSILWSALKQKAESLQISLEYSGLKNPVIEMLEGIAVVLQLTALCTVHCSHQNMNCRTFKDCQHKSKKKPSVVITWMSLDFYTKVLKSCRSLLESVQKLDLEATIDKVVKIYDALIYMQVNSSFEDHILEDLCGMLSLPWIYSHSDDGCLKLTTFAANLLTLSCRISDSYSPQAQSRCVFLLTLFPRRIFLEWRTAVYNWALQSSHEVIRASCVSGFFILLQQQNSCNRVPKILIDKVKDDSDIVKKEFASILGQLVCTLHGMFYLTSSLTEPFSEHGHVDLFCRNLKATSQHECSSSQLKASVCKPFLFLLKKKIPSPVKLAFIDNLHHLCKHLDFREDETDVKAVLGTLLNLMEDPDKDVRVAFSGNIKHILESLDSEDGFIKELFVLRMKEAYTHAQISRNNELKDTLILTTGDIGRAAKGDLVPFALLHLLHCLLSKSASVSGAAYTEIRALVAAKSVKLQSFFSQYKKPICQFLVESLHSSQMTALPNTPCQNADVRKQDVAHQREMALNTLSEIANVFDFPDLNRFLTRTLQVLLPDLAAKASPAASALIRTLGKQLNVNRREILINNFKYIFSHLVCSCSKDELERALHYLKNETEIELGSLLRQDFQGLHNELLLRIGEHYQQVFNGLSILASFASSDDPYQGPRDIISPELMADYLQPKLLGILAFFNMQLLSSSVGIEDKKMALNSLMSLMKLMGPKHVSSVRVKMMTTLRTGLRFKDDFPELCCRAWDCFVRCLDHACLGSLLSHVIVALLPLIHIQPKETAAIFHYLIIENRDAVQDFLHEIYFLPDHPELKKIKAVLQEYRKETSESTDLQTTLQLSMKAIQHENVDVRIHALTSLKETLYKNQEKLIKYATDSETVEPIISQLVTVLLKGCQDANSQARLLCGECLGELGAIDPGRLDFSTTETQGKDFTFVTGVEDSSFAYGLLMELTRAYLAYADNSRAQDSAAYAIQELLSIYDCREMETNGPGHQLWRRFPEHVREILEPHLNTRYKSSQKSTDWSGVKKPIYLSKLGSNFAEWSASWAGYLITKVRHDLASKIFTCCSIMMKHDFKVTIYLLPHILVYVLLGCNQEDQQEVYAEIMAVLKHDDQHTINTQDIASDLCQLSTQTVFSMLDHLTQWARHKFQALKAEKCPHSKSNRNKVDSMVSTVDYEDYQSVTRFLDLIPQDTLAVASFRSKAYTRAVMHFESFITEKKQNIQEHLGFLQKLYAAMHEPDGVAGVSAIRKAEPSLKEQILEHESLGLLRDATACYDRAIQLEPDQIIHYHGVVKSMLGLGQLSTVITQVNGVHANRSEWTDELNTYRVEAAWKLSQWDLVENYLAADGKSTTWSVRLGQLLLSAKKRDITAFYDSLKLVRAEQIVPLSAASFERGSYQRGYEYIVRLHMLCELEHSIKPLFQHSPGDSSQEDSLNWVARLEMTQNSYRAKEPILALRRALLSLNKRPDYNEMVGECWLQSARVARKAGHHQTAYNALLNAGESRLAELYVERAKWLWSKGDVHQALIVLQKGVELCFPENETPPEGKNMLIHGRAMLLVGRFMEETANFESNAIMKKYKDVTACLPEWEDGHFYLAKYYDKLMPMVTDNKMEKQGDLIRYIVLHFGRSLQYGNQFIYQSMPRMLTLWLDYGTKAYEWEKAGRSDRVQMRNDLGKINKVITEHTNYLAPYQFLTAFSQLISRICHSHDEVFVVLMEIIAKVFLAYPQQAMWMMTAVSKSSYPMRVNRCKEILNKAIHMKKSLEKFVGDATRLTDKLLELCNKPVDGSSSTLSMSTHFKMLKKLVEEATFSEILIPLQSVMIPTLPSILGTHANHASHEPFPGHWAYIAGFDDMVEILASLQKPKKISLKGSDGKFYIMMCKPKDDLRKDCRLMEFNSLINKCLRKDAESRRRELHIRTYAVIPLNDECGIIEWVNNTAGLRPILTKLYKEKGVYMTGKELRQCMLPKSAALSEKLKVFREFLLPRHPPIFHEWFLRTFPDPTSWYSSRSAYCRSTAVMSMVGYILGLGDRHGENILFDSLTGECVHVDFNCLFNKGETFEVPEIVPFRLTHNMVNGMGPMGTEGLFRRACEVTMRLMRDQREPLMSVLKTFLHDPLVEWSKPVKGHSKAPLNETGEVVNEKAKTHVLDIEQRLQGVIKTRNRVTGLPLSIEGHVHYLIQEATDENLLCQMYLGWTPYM
Chain of Ribosomal protein S6 kinase alpha-1 (Q15418 whole entry, the tested form may be a part): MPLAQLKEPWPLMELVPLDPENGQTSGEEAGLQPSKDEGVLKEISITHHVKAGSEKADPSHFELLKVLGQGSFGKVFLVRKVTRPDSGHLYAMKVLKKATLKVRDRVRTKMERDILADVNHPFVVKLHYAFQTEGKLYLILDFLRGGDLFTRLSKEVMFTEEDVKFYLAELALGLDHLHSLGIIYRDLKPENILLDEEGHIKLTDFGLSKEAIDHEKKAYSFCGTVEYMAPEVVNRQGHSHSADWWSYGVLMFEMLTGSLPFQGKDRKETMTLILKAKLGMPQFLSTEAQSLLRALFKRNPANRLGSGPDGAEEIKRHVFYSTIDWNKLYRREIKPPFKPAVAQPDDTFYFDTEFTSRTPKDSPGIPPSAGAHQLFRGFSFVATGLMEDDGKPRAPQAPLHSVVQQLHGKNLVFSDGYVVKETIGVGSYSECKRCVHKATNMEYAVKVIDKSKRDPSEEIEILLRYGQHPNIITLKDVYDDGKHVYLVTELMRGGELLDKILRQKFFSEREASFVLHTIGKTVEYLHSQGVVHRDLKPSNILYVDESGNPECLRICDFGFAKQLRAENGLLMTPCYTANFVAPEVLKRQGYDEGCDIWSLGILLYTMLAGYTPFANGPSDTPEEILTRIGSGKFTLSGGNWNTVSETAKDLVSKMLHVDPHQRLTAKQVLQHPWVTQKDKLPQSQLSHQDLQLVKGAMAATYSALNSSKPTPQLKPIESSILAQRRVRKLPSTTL

Usually IC50 stands for the concentration that gives 50% inhibition. One may read the inhibition as the change of the read-out against control, counted positive when it falls. `CCOc1cc(N2CCC(O)CC2)ccc1Nc1ncc2c(n1)N(C)c1ccccc1C(=O)N2C`: the IC50 in data set [1] is above 50 µM; in [2], above 50 µM; in data set [3], 10 µM. Besides, the inhibition in data set [4] was determined as 14.1%; in data set [5] it was 6.8%; in data set [6], 18%; in data set [7] it was 3.5%; in data set [8], 6.7%; in data set [9], 3%. Moreover, the inhibition result in the data set with Lewis lung carcinoma is “Active”. Also, the values for the Activity result in [10] and in data set [11] were “Non-Toxic” and 5.8 g/dL, respectively.
